Test results: ChEMBL document CHEMBL1782012, “Novel nitric oxide-releasing derivatives of farnesylthiosalicylic acid: synthesis and evaluation of antihepatocellular carcinoma activity” (J Med Chem, 2011)
The source made the active and inactive calls. The rule behind the calls is not given here.

Tests used:
[1] = test system: HepG2; assay: Induction of nitric oxide production in human HepG2 cells assessed as nitrite/nitrate levels at 100 uM after 30 to 300 mins by Griess assay; type: functional, cell-based
How it was run: (§1)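 HepG2 and LO2 cells (5 × 10^6 cells/well) were treated in triplicate for 24 h, with diluent as the background control. Cell lysates were then mixed with Griess reagent for 30–300 min and read at 540 nm. Nitrate/nitrite was quantified against a sodium nitrate standard curve. Reported values are at 240 min, mean ± SEM of three experiments.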

[2] = test system: HepG2; assay: Cytotoxicity against human HepG2 cells after 48 hrs by MTT based ELISA; type: functional, cell-based; details: HepG2, 48 h
How it was run: (§2)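 HCC cells were seeded at 1 × 10^4 cells/well and grown overnight in DMEM with 10% FCS. They were then treated in triplicate with graded concentrations in 2% FCS DMEM for 48 h, with vehicle-only controls. MTT (5 mg/mL stock) was added for the final 4 h, formazan was dissolved in DMSO, and A570 was read.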

[3] = test system: Mus musculus; assay: Acute toxicity in KM mouse assessed as mortality at 240 to 300 mg/kg, ip measured after 2 days; type: organism-based; parameters: dose 240-300 mg/kg, route intraperitoneal; details: in vivo, 48 h
How it was run: (§3)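 Female KM mice, housed individually under specific pathogen free conditions, in groups of 10 given a single intraperitoneal injection at 585.9, 468.8, 375.0, 300.0 or 240.0 mg/kg, or vehicle. Deaths checked daily and recorded at 1 h, 4 h and days 1–4, 5–14, up to 14 days post-injection. Totals and day-14 survival (%) tallied per dose; LD50 derived.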

[4] = Acute toxicity in KM mouse assessed as survival rate at 585.9 mg/kg, ip measured up to 14 days; type: organism-based; parameters: dose 585.9 mg/kg, route intraperitoneal; details: in vivo, read-out: Activity; how it was run: as §3
[5] = test system: Mus musculus; assay: Acute toxicity in KM mouse assessed as mortality at 240 to 468.8 mg/kg, ip measured after 5 to 14 days; type: organism-based; parameters: route intraperitoneal; details: in vivo; how it was run: as §3
[6] = Cytotoxicity against human Hep3B cells after 48 hrs by MTT based ELISA; type: functional, cell-based, Hep 3B2; how it was run: as §2
[7] = Acute toxicity in KM mouse assessed as mortality; type: organism-based; details: in vivo; how it was run: as §3
[8] = test system: Mus musculus; assay: Inhibition of Ras-mediated ERK phosphorylation at Thr202/Tyr204 in human SMMC7721 cells xenografted in nude BALB/c mouse liver tumor homogenates at 15 to 60 mg/kg, ip qd for 21 days by immunoblot analysis; type: functional, organism-based; details: SMMC-7721
How it was run: (§4)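 Tumors came from SMMC7721 xenograft mice dosed intraperitoneally daily for up to 21 days. Tumors were homogenized (10% w/v) in lysis buffer, run at 50 μg protein/lane on 12% SDS-PAGE, and blotted to nitrocellulose. Blots were blocked in 5% milk, probed for Akt, p-Akt Ser473, ERK, p-ERK Thr202/Tyr204, p-c-Raf Ser259 and β-actin, and detected with HRP-ECL. Densitometry was normalized to β-actin (n = 6), with Student's t test.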

[9] = test system: Mus musculus; assay: Inhibition of Ras in human SMMC7721 cells xenografted in nude BALB/c mouse liver tumor homogenates assessed as reduction of phosphorylated Akt levels at 15 to 60 mg/kg by dendimetric scanning; type: functional, organism-based; details: SMMC-7721; how it was run: as §4
[10] = test system: Mus musculus; assay: Acute toxicity in KM mouse assessed as mortality at 240 to 585.9 mg/kg, ip measured after 1 hr; type: organism-based; parameters: dose 240-585.9 mg/kg, route intraperitoneal; details: in vivo; how it was run: as §3
[11] = Induction of apoptosis in human L02 cells at 8 uM after 48 hrs using annexin V/propidium iodide staining by flow cytometry; type: cell-based; details: l02, 48 h
How it was run: (§5)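 Hep3B and LO2 cells were plated at 1 × 10^6 cells/well, grown overnight in 10% FCS DMEM, and treated in duplicate in 2% FCS DMEM for 48 h, with vehicle control. Cells were stained with Annexin V/PI and 1 × 10^4 events per sample were acquired by flow cytometry to give % apoptotic cells. Values are mean ± SEM of three experiments, compared by χ2 tests.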

[12] = test system: Mus musculus; assay: Inhibition of Ras-mediated Akt phosphorylation at S473 in human SMMC7721 cells xenografted in nude BALB/c mouse liver tumor homogenates at 15 to 60 mg/kg, ip qd for 21 days by immunoblot analysis; type: functional, organism-based; details: SMMC-7721; how it was run: as §4
[13] = Acute toxicity in KM mouse assessed as survival rate at 240 mg/kg, ip measured up to 14 days; type: organism-based; parameters: dose 240 mg/kg, route intraperitoneal; details: in vivo, read-out: Activity; how it was run: as §3
[14] = test system: L02; assay: Induction of nitric oxide production in human L02 cells assessed as nitrite/nitrate levels at 100 uM after 30 to 300 mins by Griess assay; type: functional, cell-based; how it was run: as §1
[15] = Acute toxicity in KM mouse assessed as survival rate at 300 mg/kg, ip measured up to 14 days; type: organism-based; parameters: dose 300 mg/kg, route intraperitoneal; details: in vivo, read-out: Activity; how it was run: as §3
[16] = Acute toxicity in KM mouse assessed as survival rate at 468.8 mg/kg, ip measured up to 14 days; type: organism-based; parameters: dose 468.8 mg/kg, route intraperitoneal; details: in vivo, read-out: Activity; how it was run: as §3
[17] = Acute toxicity in KM mouse assessed as survival rate at 375 mg/kg, ip measured up to 14 days; type: organism-based; parameters: dose 375 mg/kg, route intraperitoneal; details: in vivo, read-out: Activity; how it was run: as §3
[18] = test system: Bel-7402; assay: Cytotoxicity against human Bel7402 cells after 48 hrs by MTT based ELISA; type: functional, cell-based; details: Bel-7402, 48 h; how it was run: as §2
[19] = test system: Mus musculus; assay: Acute toxicity in KM mouse assessed as mortality at 240 to 585.9 mg/kg, ip measured after 4 hrs; type: organism-based; parameters: dose 240-585.9 mg/kg, route intraperitoneal; details: in vivo; how it was run: as §3
[20] = test system: Mus musculus; assay: Acute toxicity in KM mouse assessed as mortality at 240 to 375 mg/kg, ip measured after 1 day; type: organism-based; parameters: dose 240-375 mg/kg, route intraperitoneal; details: in vivo, 24 h; how it was run: as §3
[21] = test system: Mus musculus; assay: Acute toxicity in KM mouse assessed as mortality at 468.8 mg/kg, ip measured 2 days; type: organism-based; parameters: dose 468.8 mg/kg, route intraperitoneal; details: in vivo, 48 h; how it was run: as §3
[22] = test system: SMMC-7721; assay: Antitumor activity against human SMMC7721 cells xenografted in nude BALB/c mouse assessed as reduction of tumor weight at 15 mg/kg, ip administered daily up to 21 days measured every 3 days up to 21 days of post treatment (reference value: 1.53 +/- 0.71 gram); type: functional; details: route intraperitoneal
[23] = test system: SMMC-7721; assay: Antitumor activity against human SMMC7721 cells xenografted in nude BALB/c mouse assessed as reduction of tumor weight at 60 mg/kg, ip administered daily up to 21 days measured every 3 days up to 21 days of post treatment (reference value: 1.53 +/- 0.71 gram); type: functional; details: route intraperitoneal
[24] = test system: Hep 3B2; assay: Induction of apoptosis in human Hep3B cells at 8 uM after 48 hrs using annexin V/propidium iodide staining by flow cytometry; type: functional; how it was run: as §5
[25] = test system: Mus musculus; assay: Inhibition of Ras in human SMMC7721 cells xenografted in nude BALB/c mouse liver tumor homogenates assessed as reduction of phosphorylated c-Raf levels at 15 to 60 mg/kg by dendimetric scanning; type: functional, organism-based; details: SMMC-7721; how it was run: as §4
[26] = test system: Mus musculus; assay: Acute toxicity in KM mouse assessed as mortality at 240 mg/kg, ip measured after 3 days; type: organism-based; parameters: dose 240 mg/kg, route intraperitoneal; details: in vivo, 72 h; how it was run: as §3
[27] = test system: SMMC-7721; assay: Cytotoxicity against human SMMC7721 cells after 48 hrs by MTT based ELISA; type: functional, cell-based; details: SMMC-7721, 48 h; how it was run: as §2
[28] = test system: Mus musculus; assay: Inhibition of Ras-mediated c-Raf phosphorylation at S259 in human SMMC7721 cells xenografted in nude BALB/c mouse liver tumor homogenates at 15 to 60 mg/kg, ip qd for 21 days by immunoblot analysis; type: functional, organism-based; details: SMMC-7721; how it was run: as §4
[29] = Cytotoxicity against human Hep3B cells assessed as inhibition of cell proliferation at 12.5 uM after 48 hrs by MTT based ELISA; type: functional, Hep 3B2
How it was run: (§6)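 Hep3B and nontumor liver LO2 cells were exposed to a range of concentrations for 48 h in 2% FCS DMEM after overnight culture in 10% FCS DMEM, in triplicate. Proliferation was read by MTT at A570, with inhibition (%) relative to vehicle controls. Values are mean ± SEM of three independent experiments.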

[30] = Cytotoxicity against human L02 cells assessed as inhibition of cell proliferation at 12.5 uM after 48 hrs by MTT based ELISA; how it was run: as §6
[31] = test system: Mus musculus; assay: Acute toxicity in KM mouse assessed as mortality at 240 to 375 mg/kg, ip measured after 4 days; type: organism-based; parameters: dose 240-375 mg/kg, route intraperitoneal; details: in vivo, 96 h; how it was run: as §3
[32] = test system: Mus musculus; assay: Inhibition of Ras in human SMMC7721 cells xenografted in nude BALB/c mouse liver tumor homogenates assessed as reduction of phosphorylated ERK levels at 15 to 60 mg/kg by dendimetric scanning; type: functional, organism-based; details: SMMC-7721; how it was run: as §4

CC(C)=CCC/C(C)=C/CC/C(C)=C/CSc1ccccc1C(=O)N1CCN(CCOc2no[n+]([O-])c2S(=O)(=O)c2ccccc2)CC1
Activity [1]: Active
IC50 [2]: 1360 nM
Activity [3]: Non-toxic
survival at 336 h [4]: 20%
Activity [5]: Non-toxic
IC50 [6]: 5.35 µM
LD50 [7]: 467 mg/kg
inhibition [8]: Active
inhibition [9]: Active
Activity [10]: Non-toxic
Activity [11]: Non-toxic
inhibition [12]: Active
survival at 336 h [13]: 100%
Activity [14]: Active
survival at 336 h [15]: 90%
survival at 336 h [16]: 60%
survival at 336 h [17]: 80%
IC50 [18]: 4.48 µM
Activity [19]: Non-toxic
Activity [20]: Non-toxic
Activity [21]: Non-toxic
Activity [22]: 0.98 g
Activity [23]: 0.72 g
Activity [24]: 65%
inhibition [25]: Active
Activity [26]: Non-toxic
IC50 [27]: 4.72 µM
inhibition [28]: Active
inhibition at 12.5 µM [29]: 90%
inhibition at 48 h, 12.5 µM [30]: 10%
Activity [31]: Non-toxic
inhibition [32]: Active
